An excerpt weighted towards active compounds, which were near 1.9% of everything screened.
CHRM5 PAM – CHRM5 positive allosteric modulation. AID 624038. CHO-K1 hM5, Fluo-8 calcium, ACh EC20 PAM; 0% = ACh EC20, 100% = ACh EC100. P08912. 0.3% of 360,000 active. activation, % at 3 µM;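 active means activation above the run cutoff, the mean activation of all test compounds plus 3 SD, cut at about 18% in these data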
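Test system: CHO-K1 hM5 cells / Doses: single-point, 3 µM nominal / Times: Post-acetylcholine fluorescence recording 140 s / Technique: Fluo-8 calcium fluorescence / Measure: Max/basal fluorescence ratio as % of EC20–EC100 ACh window / Benchmarks: low control EC20 acetylcholine (0%), high control EC100 acetylcholine (100%) / Replicates: one well per compound, no replicates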
CHRM4 antagonist – antagonists of human muscarinic M4 receptor (CHRM4); P08173; CHO-hM4 cells, ACh EC80, Fluo-8 calcium fluorescence; inhibition, % at 3 µM; 0.73% of 360,000 active; AID 624125;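 active means inhibition above its plate's cutoff, the mean inhibition of sample wells plus 3 SD, cut at about 27% in these data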;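 further: 0% = acetylcholine EC80 with DMSO and 100% = DMSO without agonist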
Target sequence (P08173 whole entry, looked up): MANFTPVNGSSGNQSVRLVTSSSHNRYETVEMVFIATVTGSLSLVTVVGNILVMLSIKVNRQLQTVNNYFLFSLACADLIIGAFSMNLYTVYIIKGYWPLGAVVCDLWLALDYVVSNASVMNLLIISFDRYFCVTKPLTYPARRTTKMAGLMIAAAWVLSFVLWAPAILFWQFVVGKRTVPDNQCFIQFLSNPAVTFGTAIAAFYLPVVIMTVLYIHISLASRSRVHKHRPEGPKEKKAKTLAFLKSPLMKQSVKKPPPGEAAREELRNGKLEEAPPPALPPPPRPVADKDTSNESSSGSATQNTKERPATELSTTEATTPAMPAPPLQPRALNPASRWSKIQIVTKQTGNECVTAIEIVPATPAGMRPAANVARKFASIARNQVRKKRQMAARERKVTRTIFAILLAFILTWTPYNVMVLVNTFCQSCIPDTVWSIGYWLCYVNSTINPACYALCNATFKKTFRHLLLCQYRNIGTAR
CHRM4 PAM – CHRM4 positive allosteric modulation. P08173. CHO-K1 hM4/Gqi5, Fluo-8 calcium fluorescence, ACh EC20; 0% = ACh EC20, 100% = maximal ACh. activation, % at 3 µM. 0.4% of 360,000 active. AID 624126;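 active means activation above its plate's cutoff, the mean activation of sample wells plus 3 SD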
CHRM5 agonist – CHRM5 agonism in calcium assay; P08912; CHO-K1 hM5 cells, Fluo-8 calcium fluorescence; 0% DMSO wells, 100% maximal acetylcholine response; activation, % at 3 µM; 0.19% of 360,000 active; AID 624037;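 active means activation above the run's mean over test compounds plus 3 SD, cut at about 23% in these data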;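 further: signal is peak over basal fluorescence ratio across the kinetic read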
CHRM5 antagonist – antagonists of human muscarinic M5 receptor (CHRM5); P08912; CHO-hM5 cells, Fluo-8 calcium fluorescence, ACh EC80; inhibition, % at 3 µM; 0.59% of 360,000 active; AID 624040;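 active means inhibition above a per-plate cutoff, the mean of that plate's test compounds plus 3 SD, cut at about 27% in these data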;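 further: 0% = acetylcholine EC80 with DMSO and 100% = DMSO without agonist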
M4 ag – agonists of human muscarinic M4 receptor (CHRM4); activation, % at 3 µM; AID 624127; 0.14% of 360,000 active; CHO-K1 hM4/Gqi5, Fluo-8 calcium fluorescence; vehicle 0%, full acetylcholine response 100%; P08173;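 active means activation above the run mean over all test wells plus 3 SD, cut at about 32% in these data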;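 further: peak over basal fluorescence ratio per well then scaled between controls; 0% = DMSO wells and 100% = acetylcholine at EC100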
Active calls of the source: *.

SMILES | CHRM5 PAM | CHRM4 antagonist | CHRM4 PAM | CHRM5 agonist | CHRM5 antagonist | M4 ag
C(=N\Nc1nc(-c2ccccc2)cs1)/c1ccncc1 | -8 | -2 | 0 | 0 | 6 | 4
O=C(C1=C[C@H](c2coc3ccccc3c2=O)C[C@H](OCCCCO)O1)N1CCN(Cc2ccccc2)CC1 | -25 | -2 | -3 | -9 | 62* | 4
O=C(NCC(c1ccco1)N1CCCC1)c1ccc(S(=O)(=O)Nc2ccc(F)cc2)cc1 (stereo unspecified) | -14 | 6 | -6 | -2 | 8 | 11
Cc1cnc(CNC(=O)c2ccc(OC3CCN(C(=O)C4CC4)CC3)cc2)cn1 | 23* | -2 | 18 | 17 | 0 | 3
O=C(/C=C/c1ccc2c(c1)OCCO2)c1ccccc1 | 24* | -4 | 4 | 2 | -13 | 0
COC(=O)c1ccc2[nH]c(C)cc(=O)c2c1 | 1 | 55* | -18 | -3 | -2 | 0
O=C(O)C1CCC(=O)N(C2CC2)C1c1ccccc1 (stereo unspecified) | 12 | 2 | 0 | 2 | -9 | 0
Cc1cc(-c2ccc(C)c(S(=O)(=O)N3CCN(c4ccccn4)CC3)c2)on1 | -7 | 0 | -6 | 0 | 6 | 7
Cc1cccc(CS(=O)(=O)c2ncc(Cl)c(C(=O)NCc3ccc4c(c3)OCO4)n2)c1 | 1 | 33* | -16 | -4 | 12 | 5
CC(=O)N(C)c1ccc(NC(=O)Nc2ccc(C)c(C)c2)cc1 | -19 | 31* | -11 | 4 | 29* | 19
CC1CCCC(C)N1C(=O)COC(=O)c1cccnc1Cl (stereo unspecified) | 1 | 1 | 1 | 0 | 3 | 2
CCCn1ccnc1SC(C)C(=O)Nc1c(C)n(C)n(-c2ccccc2)c1=O (stereo unspecified) | 4 | 1 | 1 | 3 | 6 | 0
O=C(O)CCn1ccc2cc(S(=O)(=O)N3CCCCCC3)ccc21 | 19* | -4 | 4 | -1 | -10 | 0
Cc1ccc(NC(=S)NCc2cccnc2)cc1 | 2 | 1 | 16* | -3 | -7 | 1
Cc1c(C(=O)NCCC#N)sc(=O)n1Cc1ccc(C(=O)N(C)C)cc1 | -6 | -1 | 2 | 1 | 3 | 0
CC1(C(=O)NCc2ccco2)Cc2c(-c3cccc(C(F)(F)F)c3)ccnc2O1 (stereo unspecified) | 4 | 4 | -2 | 0 | -4 | 4
COc1ccc(S(=O)(=O)N(C)C[C@@H]2OCc3cnnn3CCCC(=O)N([C@@H](C)CO)C[C@@H]2C)cc1 | -3 | -17 | 19* | 1 | -5 | 1
CCN(C(=O)CSc1nnnn1C)c1c(N)n(Cc2ccccc2)c(=O)[nH]c1=O | -1 | 2 | 1 | 2 | -4 | 2
NC(=O)NC(=O)COC(=O)CC12CC3CC(CC(C3)C1)C2 | 20* | -1 | 10 | 1 | -8 | 2
O=C(CN1CCC(NC(=O)c2cccc(F)c2)CC1)NCc1cccs1 | -1 | -3 | 24* | -1 | 17 | 3
FC(F)Oc1ccc(NC(=S)NCc2ccccc2)cc1 | -10 | -2 | -5 | -1 | 13 | 5
Cc1ccc(O)c(C(=O)c2cnc3c(c2)c(=O)n(C)c(=O)n3C)c1 | 3 | -3 | 5 | 0 | 5 | 2
C/C(=N\Nc1nc2ccccc2s1)c1cccs1 | 3 | -6 | 0 | -1 | -4 | -1
COc1ccc([C@H]2C(C#N)=C([S-])N[C@](C)(O)[C@@H]2[n+]2ccccc2)cc1 | -19 | 40* | -15 | -18 | -4 | 1
CCCn1c(=S)[nH]c2cc(Cl)ccc21 | 1 | -1 | 9 | -8 | 6 | -1
SMILES | CHRM5 PAM | CHRM4 antagonist | CHRM4 PAM | CHRM5 agonist | CHRM5 antagonist | M4 ag
NC(=O)C(c1ccccc1)C1CCCCC1 (stereo unspecified) | 0 | -1 | 3 | 0 | -3 | 2
COc1ccc(NS(=O)(=O)c2c(C)cc(C)cc2C)cc1 | 26* | 1 | -5 | -11 | 5 | -1
O=C(OCC(=O)N1CCOCC1)c1cccc(S(=O)(=O)N2CCCc3ccccc32)c1 | -3 | 0 | -8 | -5 | 6 | 3
COc1ccccc1NS(=O)(=O)c1cccc(C(=O)NCC(c2ccccc2OC)N2CCCC2)c1 (stereo unspecified) | -24 | 3 | -10 | -11 | 7 | 1
CC1CC(C)CN(S(=O)(=O)c2cccc3nsnc23)C1 (stereo unspecified) | 6 | -10 | 21* | -2 | -9 | 0
CCC(C)Sc1ccc(-c2nc3ccccn3c2NCc2ccccc2)cc1OC (stereo unspecified) | -28 | 29* | -6 | 0 | 16 | 14
O=C1/C(=C/c2cccc(Br)c2)SC(=S)N1CCC(=O)N(CCO)c1ccccc1 | 9 | -8 | 4 | 2 | 4 | 1
CCc1nnc(NC(=O)CCN(c2cc(C)cc(C)c2)S(=O)(=O)c2ccc(Cl)cc2)s1 | 19* | -15 | 18 | 6 | 11 | 1
O=C(O)c1cc(Cl)ccc1-c1ccc(/C=C/c2cc(C(F)(F)F)[nH]c(=O)n2)o1 | -3 | 12 | -5 | 42* | 0 | 39*
O=C(NC(c1ccccc1)C(Cl)Cl)c1ccccc1 (stereo unspecified) | 5 | -3 | -7 | 0 | -3 | 1
CCCCC1CCC(c2nc(-c3ccccn3)no2)CC1 (stereo unspecified) | 2 | -1 | 18 | 1 | 1 | -1
COc1ccc(/C=N/Nc2nonc2N)cc1 | -3 | 8 | 1 | 0 | 1 | 1
CCN1C(=O)[C@H]2[C@@H](c3ccc(C)cc3)N3C(=O)N(c4ccc(OC)cc4)C(=O)[C@@]3(Cc3ccc(Cl)cc3)[C@H]2C1=O | 5 | -12 | 31* | 1 | -1 | 4
CC(C)(C)NC(=O)Cn1nnc(-c2ccccc2NC(=O)c2cnccn2)n1 | 12 | -5 | 6 | -2 | -4 | 1
O=C1NC2(Nc3ccccc31)C(=O)Nc1ccc(Br)cc12 (stereo unspecified) | -30 | -3 | -1 | -15 | 98* | 0

Source: PubChem
